# Test results as given in ChEMBL document CHEMBL1137134, “Novel thiophenes and analogues with anthelmintic activity against Haemonchus contortus” (Bioorg Med Chem Lett, 2004).
# Tests used:
# Format in all cases: functional, organism-based
# [1] = tested on: Haemonchus contortus; experiment: In vitro anthelmintic activity against Haemonchus contortus after 24 hr of incubation using larval mobility assay; NA denotes <50% inhibition of […] at 100 ppm
# Summary of the method: (§1)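 H. contortus L3 larvae (30–40/well) exposed to compound at 27 °C for 2 or 24 h, then moved to an insert with a 40 µm nylon mesh under 2% low melt agar. After a further 4 h, larvae that migrated through the barrier were counted. EC50 from 2-fold serial dilutions, 200 to 0.2 µM. Primary screen at 100 ppm, 24 h; >50% motility inhibition counted as active.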
# [2] = tested on: Haemonchus contortus; experiment: In vitro anthelmintic activity against Haemonchus contortus after 2 hr of incubation using larval mobility assay
# Summary of the method: (§2)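 L3 larvae (30–40/well) incubated with compound at 27 °C for 2 or 24 h, then moved to an insert whose wells have a nylon mesh (40 µm pores) under 2% low-melt agar. After 4 h more, larvae that migrated through the barrier were counted. Primary screen at 100 ppm, with >50% motility inhibition counted as active. EC50 from 2-fold serial dilutions, 200 to 0.2 µM.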
# [3] = tested on: Haemonchus contortus; experiment: In vitro anthelmintic activity against Haemonchus contortus after 24 hr of incubation using larval mobility assay; summary of the method: as §2
# [4] = tested on: Haemonchus contortus; experiment: In vitro anthelmintic activity against Haemonchus contortus after 2 hr of incubation using larval mobility assay; NA denotes <50% inhibition of mortality at 100 ppm; summary of the method: as §1
SMILES,EC50 [1],EC50 [2] [µM],EC50 [3] [µM],EC50 [4]
N#Cc1c(-c2ccc(F)cc2)csc1N,Not Active,–,–,–
CSc1cccc(-c2ccc(F)cc2)c1,Not Active,–,–,–
CSc1c(C#N)c(-c2ccc(F)cc2)cn1C,–,> 200,175,–
CCOc1scc(-c2ccc(F)cc2)c1C#N,Not Active,–,–,–
CSc1scc(-c2ccc(F)cc2)c1C#N,–,> 200,28,–
CCNc1nc(-c2ccccc2)cs1,–,162,102,–
CNc1scc(-c2ccc(F)cc2)c1C#N,Not Active,–,–,–
CSc1nc(-c2ccc(F)cc2)c[nH]1,Not Active,–,–,–
CCSc1cc(-c2cccnc2)cs1,–,46,33,–
CSc1scc(-c2ccc(F)cc2)c1Br,–,> 200,17,–
CCSc1scc(-c2ccc(F)cc2)c1C#N,–,> 200,6,–
CCSc1cc(-c2ccccc2)cs1,Not Active,–,–,–
CCSc1cc(-c2cccs2)cs1,–,> 200,161,–
CCSc1cc(-c2ccc(F)cc2)cs1,–,> 200,12,–
CCSc1cc(-c2cccc(C#N)c2)cs1,–,> 200,189,–
CSc1ccc(-c2ccc(F)cc2)cc1C#N,Not Active,–,–,–
CSc1ccc(-c2ccc(F)cc2)cc1,Not Active,–,–,–

SMILES,EC50 [1],EC50 [2] [µM],EC50 [3] [µM],EC50 [4]
CCSc1c(C#N)c(-c2ccc(F)cc2)cn1C,Not Active,–,–,Not Active
CSc1cc(-c2ccc(F)cc2)co1,Not Active,–,–,–
c1ccc([C@H]2CN3CCSC3=N2)cc1 [LEVAMISOLE],–,18,15,–
CCc1cc(-c2ccc(F)cc2)cs1,Not Active,–,–,–
CC(=O)c1cc(-c2ccc(F)cc2)cs1,Not Active,–,–,–
CSc1nc(-c2ccccc2)cs1,–,82,190,–
CNc1nc(-c2ccccc2)cs1,–,46,65,–
CSc1cc(-c2ccc(F)cc2)cs1,–,> 200,68,–
CS(=O)(=O)c1scc(-c2ccc(F)cc2)c1C#N,Not Active,–,–,–
CCSc1cc(-c2ccc(F)c(F)c2)cs1,–,> 200,80,–
CNc1nc(-c2ccc(F)cc2)cs1,–,98,64,–
CCSc1nc(-c2ccccc2)cs1,–,> 200,32,–
CSc1nc(-c2ccc(F)cc2)cn1C,Not Active,–,–,–
CCSc1cc(-c2ccc([N+](=O)[O-])cc2)cs1,–,193,15,–
CSc1scc(-c2ccc(F)cc2)c1[N+](=O)[O-],Not Active,–,–,–
N#Cc1cscc1-c1ccc(F)cc1,Not Active,–,–,–
